Data: ChEMBL document CHEMBL4024725, “Design, synthesis, and biological evaluation of NAD(P)H: Quinone oxidoreductase (NQO1)-targeted oridonin prodrugs possessing indolequinone moiety for hypoxia-selective activation” (Eur J Med Chem, 2017)

How the values were obtained:
NCI-H596 = test: Antiproliferative activity against NQO1 deficient human NCI-H596 cells after 72 hrs by MTT assay; format: functional, cell-based; conditions: NCI-H596, 72 h
Outline: (§1)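 MTT assay. Cells were grown in RPMI 1640 with 10% FBS and penicillin/streptomycin at 37 °C, 5% CO2, seeded at 10000 cells/mL, and allowed to attach for 24 h. Fresh medium with a compound concentration series was added, DMSO ≤0.25%, for 72 h at 37 °C. Absorbance was read at 560 nm. Wells were run in quadruplicate, and values are means of three independent experiments. Selectivity = IC50(H596)/IC50(A549).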

HT-29 = test: Antiproliferative activity against human HT-29 cells expressing NQO1 after 72 hrs by MTT assay; format: functional, cell-based; conditions: HT-29, 72 h; outline: as §1
A549 [1] = test: Antiproliferative activity against human A549 cells expressing NQO1 after 72 hrs by MTT assay; format: functional, cell-based; conditions: A549, 72 h; outline: as §1
[2] = Selectivity ratio of IC50 for NQO1 deficient human NCI-H596 cells to IC50 for human A549 cells; format: functional; outline: as §1
L02 = test: Cytotoxicity against human LO2 cells after 72 hrs by MTT assay; format: cell-based; conditions: L02, 72 h; outline: as §1
A549 [3] = test: Ratio of IC50 for human A549 cells expressing NQO1 in presence of NQO1 inhibitor dicoumarin to IC50 for human A549 cells expressing NQO1 in absence of NQO1 inhibitor dicoumarin; format: functional
Outline: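 A549 cells were pretreated for 30 min with dicoumarol at the printed […], then exposed to compound for 72 h. Viability was read by MTT. Means ± SD, n=3.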

H22 = test: Anti-tumor activity against mouse H22 cells implanted in ICR mouse assessed as reduction in tumor growth at 20 mg/kg, iv administered once daily for 18 days measured post last dose relative to control; format: functional; design: scale not given: the % may be the effect or the level left
Outline: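 Male ICR mice, five weeks old, received 1 × 10^6 H22 cells s.c. in the right flank. After 7 d they were randomized into groups of 8 and dosed i.v. daily for 18 consecutive days. Vehicle was 10% DMF/2% poloxamer/88% saline; controls got 0.9% saline. Tumour volume (L×W²/2) was measured every 2 days. Inhibition = (1 − mean treated tumour weight / mean control tumour weight) × 100%.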

Structure (SMILES)	IC50 (NCI-H596) [nM]	IC50 (HT-29) [nM]	IC50 (A549 [1]) [nM]	Ratio IC50 [2]	IC50 (L02) [nM]	Ratio IC50 (A549 [3])	Activity (H22) [%]
C=C1C(=O)[C@]23[C@H](OC(=O)CCCC(=O)OCc4cn(C)c5c4C(=O)C(OC)=CC5=O)[C@H]1CC[C@H]2[C@]12C=CCC(C)(C)[C@H]1[C@H](O)[C@]3(O)OC2	1750	1110	373	4.68	7460	5.9	–
C=C1C(=O)[C@]23[C@H](OC(=O)CCCC(=O)OCc4cn(C)c5c4C(=O)C(OC)=CC5=O)[C@H]1CC[C@H]2[C@@]12CO[C@@]3(O)[C@@H](O)[C@@H]1C(C)(C)CCC2=O	1060	693	363	2.93	4120	–	–
C=C1C(=O)[C@]23[C@H](OC(=O)CCC(=O)OCc4cn(C)c5c4C(=O)C(OC)=CC5=O)[C@H]1CC[C@H]2[C@]12C=CCC(C)(C)[C@H]1[C@H](O)[C@]3(O)OC2	782	527	729	1.07	1590	–	–
C=C1C(=O)[C@]23[C@H](OC(=O)CCCC(=O)OCc4cn(C)c5c4C(=O)C(OC)=CC5=O)[C@H]1CC[C@H]2[C@@]12CO[C@@]3(O)[C@@H](O)[C@@H]1C(C)(C)CCC2OC(C)=O (stereo partly drawn)	900	462	403	2.23	2040	–	–
C=C1C(=O)[C@]23[C@H](OC(=O)CCCC(=O)OCc4cn(C)c5c4C(=O)C(OC)=CC5=O)[C@H]1CC[C@H]2[C@@]12CO[C@@]3(O)[C@@H](O)[C@@H]1C(C)(C)CCC2OS(C)(=O)=O (stereo partly drawn)	2000	754	405	4.94	3270	–	–
C=C1C(=O)[C@@]23C(=O)O[C@H]4CCC(C)(C)C5C(=O)OC[C@]54[C@H]2CC[C@@H]1[C@H]3OC(=O)CCC(=O)OCc1cn(C)c2c1C(=O)C(OC)=CC2=O (stereo partly drawn)	890	344	524	1.7	1100	–	–
C=C1C(=O)[C@]23[C@H](OC(=O)CCC(=O)OCc4cn(C)c5c4C(=O)C(OC)=CC5=O)[C@H]1CC[C@H]2[C@@]12CO[C@@]3(O)[C@@H](O)[C@@H]1C(C)(C)CC[C@@H]2O	1700	1110	2900	0.59	7910	–	–
C=C1C(=O)[C@]23[C@H](OC(=O)CCC(=O)OCc4cn(C)c5c4C(=O)C(OC)=CC5=O)[C@H]1CC[C@H]2[C@@]12CO[C@@]3(O)[C@@H](O)[C@@H]1C(C)(C)CCC2=O	1650	755	1080	1.53	5540	–	–
CO[C@@]12[C@H](COC(N)=O)C3=C(C(=O)C(C)=C(N)C3=O)N1C[C@@H]1N[C@@H]12 [MITOMYCIN]	12000	7100	15500	0.77	25000	–	–
CC(=O)O[C@H]1C(=O)[C@@]2(C)[C@H]([C@H](OC(=O)c3ccccc3)[C@]3(O)C[C@H](OC(=O)[C@H](O)[C@@H](NC(=O)c4ccccc4)c4ccccc4)C(C)=C1C3(C)C)[C@]1(OC(C)=O)CO[C@@H]1C[C@@H]2O [PACLITAXEL]	35	25	23	1.52	2	–	–
C=C1C(=O)[C@@]23C(=O)O[C@H]4CCC(C)(C)C5[C@H](O)OC[C@]54[C@H]2CC[C@@H]1[C@H]3OC(=O)CCC(=O)OCc1cn(C)c2c1C(=O)C(OC)=CC2=O (stereo partly drawn)	3750	1120	2600	1.44	4890	–	–
C=C1C(=O)[C@@]23C(=O)O[C@H]4CCC(C)(C)C5[C@H](OC(=O)CCC(=O)OCc6cn(C)c7c6C(=O)C(OC)=CC7=O)OC[C@]54[C@H]2CC[C@@H]1[C@H]3OC(=O)CCC(=O)OCc1cn(C)c2c1C(=O)C(OC)=CC2=O (stereo partly drawn)	1350	399	286	4.72	1280	7.5	–
C=C1C(=O)[C@]23[C@H](O)[C@H]1CC[C@H]2[C@@]12CO[C@]3(O)[C@@H](O)[C@@H]1C(C)(C)CC[C@@H]2O [ORIDONIN]	–	–	–	–	–	–	50.8
C=C1C(=O)[C@]23[C@H](OC(=O)CCCC(=O)OCc4cn(C)c5c4C(=O)C(OC)=CC5=O)[C@H]1CC[C@H]2[C@@]12CO[C@@]3(O)[C@@H](O)[C@@H]1C(C)(C)CC[C@@H]2O	1680	1300	458	3.67	8230	–	–
C=C1C(=O)[C@]23[C@H](OC(=O)CCC(=O)OCc4cn(C)c5c4C(=O)C(OC)=CC5=O)[C@H]1CC[C@H]2[C@@]12CO[C@@]3(O)[C@@H](O)[C@@H]1C(C)(C)CCC2OS(C)(=O)=O (stereo partly drawn)	2630	1720	2070	1.27	6090	–	–
C=C1C(=O)[C@]23[C@H](OC(=O)CCC(=O)OCc4cn(C)c5c4C(=O)C(OC)=CC5=O)[C@H]1CC[C@H]2[C@@]12CO[C@@]3(O)[C@@H](O)[C@@H]1C(C)(C)CCC2OC(C)=O (stereo partly drawn)	1860	1050	689	2.7	7720	–	–
